Measurements as given in ChEMBL document CHEMBL1177842, “New 6-amino-[1,2,4]triazolo[3,4-b][1,3,4]thiadiazines and [1,2,4]triazolo[3,4-b] [1,3,4]thiadiazin-6-ones: synthesis, characterization and antibacterial activity evaluation” (2010).
≈ marks a conversion by molar mass, not a printed value. Calls of active or inactive are those of the source. No cut-off for these calls is given here.

Columns and labels:
Type in all cases: functional
Acinetobacter baumannii = test: Antibacterial activity against Acinetobacter baumannii ATCC 19606 after 24 hrs by broth microdilution technique
Outline: (§1)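 MIC by broth microdilution following NCCLS recommendations. Strains were grown in Mueller-Hinton broth and the inoculum was 5 × 10^5 cfu in 1 mL. Compounds were dissolved in DMSO and serially diluted in tubes to final concentrations of 1024 down to 2 µg/mL. 24 h old inoculum was added. After 35 °C for 24 h, the MIC was the lowest concentration inhibiting visible growth. Tetracycline and ampicillin served as standards.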

Citrobacter freundii = test: Antibacterial activity against Citrobacter freundii […] after 24 hrs by broth microdilution technique; outline: as §1
Enterobacter cloacae = test: Antibacterial activity against Enterobacter cloacae ATCC 49141 after 24 hrs by broth microdilution technique; outline: as §1
Escherichia coli = test: Antibacterial activity against Escherichia coli ATCC 25922 after 24 hrs by broth microdilution technique; settings: ATCC 25922, 24 h; outline: as §1
Pseudomonas aeruginosa = test: Antibacterial activity against Pseudomonas aeruginosa ATCC 9027 after 24 hrs by broth microdilution technique; outline: as §1
Enterococcus faecalis = test: Antibacterial activity against Enterococcus faecalis ATCC 29212 after 24 hrs by broth microdilution technique; settings: ATCC 29212, 24 h; outline: as §1
Staphylococcus aureus = test: Antibacterial activity against Staphylococcus aureus ATCC 25923 after 24 hrs by broth microdilution technique; settings: ATCC 25923, 24 h; outline: as §1
[1] = tested on: Staphylococcus epidermidis; test: Antibacterial activity against Staphylococcus epidermidis ATCC 14990 after 24 hrs by broth microdilution technique; settings: ATCC 14990, 24 h; outline: as §1
Bacillus cereus = test: Antibacterial activity against Bacillus cereus ATCC 13061 after 24 hrs by broth microdilution technique; outline: as §1

SMILES | MIC (Acinetobacter baumannii; ATCC 19606, 24 h) [µg/mL] | MIC (Citrobacter freundii) [µg/mL] | MIC (Enterobacter cloacae; ATCC 49141, 24 h) [µg/mL] | MIC (Escherichia coli) [µg/mL] | MIC (Pseudomonas aeruginosa; ATCC 9027, 24 h) [µg/mL] | MIC (Enterococcus faecalis) [µg/mL] | MIC (Staphylococcus aureus) [µg/mL] | MIC [1] [µg/mL] | MIC (Bacillus cereus; ATCC 13061, 24 h) [µg/mL] | MIC (Acinetobacter baumannii) | MIC (Enterobacter cloacae) | MIC (Pseudomonas aeruginosa) | MIC (Bacillus cereus)
O=C1CSc2nnc(-c3ccc(S(=O)(=O)c4ccc(Cl)cc4)cc3)n2N1 | 256 (≈ 629 µM) | 512 (≈ 1260 µM) | 512 (≈ 1260 µM) | 128 (≈ 315 µM) | 128 (≈ 315 µM) | 512 (≈ 1260 µM) | 256 (≈ 629 µM) | 256 (≈ 629 µM) | 1020 (≈ 2520 µM) |  |  |  | 
CC1(C)S[C@@H]2[C@H](NC(=O)[C@H](N)c3ccccc3)C(=O)N2[C@H]1C(=O)O [AMPICILLIN] |  | 2 (≈ 5.72 µM) |  |  |  | < 2 | < 2 | < 2 |  | inactive | inactive | inactive | inactive
Nn1c(SCC(=O)Nc2ccccc2)nnc1-c1ccc(S(=O)(=O)c2ccc(Br)cc2)cc1 | 1020 (≈ 1880 µM) | 1020 (≈ 1880 µM) | 256 (≈ 470 µM) | 256 (≈ 470 µM) | 128 (≈ 235 µM) | 1020 (≈ 1880 µM) | 64 (≈ 118 µM) | 256 (≈ 470 µM) | 512 (≈ 940 µM) |  |  |  | 
CN(C)[C@@H]1C(O)=C(C(N)=O)C(=O)[C@@]2(O)C(O)=C3C(=O)c4c(O)cccc4[C@@](C)(O)[C@H]3C[C@@H]12 [TETRACYCLINE] | 2 (≈ 4.5 µM) | 2 (≈ 4.5 µM) |  | 2 (≈ 4.5 µM) | 16 (≈ 36 µM) | 32 (≈ 72 µM) | < 2 | 32 (≈ 72 µM) | < 2 |  | inactive |  | 
O=S(=O)(c1ccc(Br)cc1)c1ccc(-c2nnc3n2N=C(Nc2ccccc2)CS3)cc1 | 512 (≈ 973 µM) | 512 (≈ 973 µM) | 512 (≈ 973 µM) | 256 (≈ 486 µM) | 256 (≈ 486 µM) | 1020 (≈ 1950 µM) | 1020 (≈ 1950 µM) | 1020 (≈ 1950 µM) | 512 (≈ 973 µM) |  |  |  | 
O=c1[nH]n2c(-c3ccc(S(=O)(=O)c4ccc(Br)cc4)cc3)nnc2sc1=O | 1020 (≈ 2200 µM) | 512 (≈ 1100 µM) | 512 (≈ 1100 µM) | 512 (≈ 1100 µM) | 64 (≈ 138 µM) | 1020 (≈ 2200 µM) | 64 (≈ 138 µM) | 512 (≈ 1100 µM) | 1020 (≈ 2200 µM) |  |  |  | 
O=C1CSc2nnc(-c3ccc(S(=O)(=O)c4ccc(Br)cc4)cc3)n2N1 | 256 (≈ 567 µM) | 512 (≈ 1130 µM) | 512 (≈ 1130 µM) | 128 (≈ 284 µM) | 128 (≈ 284 µM) | 1020 (≈ 2270 µM) | 1020 (≈ 2270 µM) | 1020 (≈ 2270 µM) | 1020 (≈ 2270 µM) |  |  |  | 
Nn1c(-c2ccc(S(=O)(=O)c3ccccc3)cc2)n[nH]c1=S | 512 (≈ 1540 µM) | 512 (≈ 1540 µM) | 512 (≈ 1540 µM) | 512 (≈ 1540 µM) | 512 (≈ 1540 µM) | 1020 (≈ 3080 µM) | 512 (≈ 1540 µM) | 128 (≈ 385 µM) | 1020 (≈ 3080 µM) |  |  |  | 
CCOC(=O)C1Sc2nnc(-c3ccc(S(=O)(=O)c4ccc(Cl)cc4)cc3)n2NC1=O (configuration not stated) | 1020 (≈ 2140 µM) | 512 (≈ 1070 µM) | 512 (≈ 1070 µM) | 512 (≈ 1070 µM) | 128 (≈ 267 µM) | 1020 (≈ 2140 µM) | 1020 (≈ 2140 µM) | 1020 (≈ 2140 µM) | 1020 (≈ 2140 µM) |  |  |  | 
Nn1c(S)nnc1-c1ccc(S(=O)(=O)c2ccc(Br)cc2)cc1 | 128 (≈ 311 µM) | 512 (≈ 1240 µM) | 512 (≈ 1240 µM) | 1020 (≈ 2490 µM) | 512 (≈ 1240 µM) | 1020 (≈ 2490 µM) | 512 (≈ 1240 µM) | 512 (≈ 1240 µM) | 1020 (≈ 2490 µM) |  |  |  | 
O=C1CSc2nnc(-c3ccc(S(=O)(=O)c4ccccc4)cc3)n2N1 | 256 (≈ 687 µM) | 512 (≈ 1370 µM) | 512 (≈ 1370 µM) | 128 (≈ 344 µM) | 128 (≈ 344 µM) | 1020 (≈ 2750 µM) | 512 (≈ 1370 µM) | 32 (≈ 85.9 µM) | 1020 (≈ 2750 µM) |  |  |  | 
Nn1c(SCC(=O)Nc2ccccc2)nnc1-c1ccc(S(=O)(=O)c2ccc(Cl)cc2)cc1 | 1020 (≈ 2050 µM) | 512 (≈ 1020 µM) | 512 (≈ 1020 µM) | 128 (≈ 256 µM) | 32 (≈ 64 µM) | 1020 (≈ 2050 µM) | 128 (≈ 256 µM) | 256 (≈ 512 µM) | 1020 (≈ 2050 µM) |  |  |  | 
Nn1c(SCC(=O)O)nnc1-c1ccc(S(=O)(=O)c2ccc(Cl)cc2)cc1 | 1020 (≈ 2410 µM) | 512 (≈ 1210 µM) | 1020 (≈ 2410 µM) | 64 (≈ 151 µM) | 256 (≈ 603 µM) | 256 (≈ 603 µM) | 128 (≈ 301 µM) | 256 (≈ 603 µM) | 1020 (≈ 2410 µM) |  |  |  | 
O=S(=O)(c1ccc(Cl)cc1)c1ccc(-c2nnc3n2N=C(Nc2ccccc2)CS3)cc1 | 512 (≈ 1060 µM) | 128 (≈ 266 µM) | 1020 (≈ 2120 µM) | 128 (≈ 266 µM) | 64 (≈ 133 µM) | 1020 (≈ 2120 µM) | 256 (≈ 531 µM) | 1020 (≈ 2120 µM) | 1020 (≈ 2120 µM) |  |  |  | 
Nn1c(SCC(=O)O)nnc1-c1ccc(S(=O)(=O)c2ccc(Br)cc2)cc1 | 1020 (≈ 2180 µM) | 512 (≈ 1090 µM) | 1020 (≈ 2180 µM) | 64 (≈ 136 µM) | 256 (≈ 545 µM) | 512 (≈ 1090 µM) | 512 (≈ 1090 µM) | 512 (≈ 1090 µM) | 1020 (≈ 2180 µM) |  |  |  | 
Nn1c(SCC(=O)O)nnc1-c1ccc(S(=O)(=O)c2ccccc2)cc1 | 1020 (≈ 2620 µM) | 512 (≈ 1310 µM) | 1020 (≈ 2620 µM) | 64 (≈ 164 µM) | 256 (≈ 656 µM) | 512 (≈ 1310 µM) | 256 (≈ 656 µM) | 128 (≈ 328 µM) | 1020 (≈ 2620 µM) |  |  |  | 
Nn1c(-c2ccc(S(=O)(=O)c3ccc(Cl)cc3)cc2)n[nH]c1=S | 128 (≈ 349 µM) | 512 (≈ 1400 µM) | 512 (≈ 1400 µM) | 1020 (≈ 2790 µM) | 128 (≈ 349 µM) | 1020 (≈ 2790 µM) | 512 (≈ 1400 µM) | 512 (≈ 1400 µM) | 1020 (≈ 2790 µM) |  |  |  | 
